Test results as given in ChEMBL document CHEMBL3585337, “Selective inhibition of prolyl 4-hydroxylases by bipyridinedicarboxylates” (Bioorg Med Chem, 2015).
The source made the active and inactive calls. The calls are words filed in the database; no cut-off is given here.

Tests used:
[1] = target: Egl nine homolog 1 (Homo sapiens) (UniProt Q9GZT9); assay: Inhibition of N-terminal hexa-histidine tagged human PHD2 (181 to 426 amino acids) at 10 uM pre-incubated for 2 mins followed by alpha-ketoglutarate addition using HIF1alpha peptide (556 to 574 amino acids) and 50 uM FeSO4 by RP-HPLC method
Method in brief: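 5 µM NHis6-PHD2(181–426) in Tris-HCl pH 7.8 with 50 µM HIF-1α(556–574) peptide, 1 mg/mL BSA, 0.3 mg/mL catalase, 2 mM ascorbate, 1 mM DTT. Started with 35 µM α-ketoglutarate, 10 min at 30 °C, quenched by 60 s boiling. Conversion by C18 HPLC at 218 nm, relative to no-inhibitor control; three independent experiments.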

[2] = Binding affinity to Fe(2) assessed as half maximal concentration required for binding 20 uM Fe(2) in pH 7.0 sodium phosphate buffer
Method in brief: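 Ligand at 3–500 µM in 10 mM sodium phosphate pH 7.0, started by adding freshly made FeSO4 (20 µM). Equilibrated 15 min, then absorbance read at complex λmax with the no-ligand blank subtracted. Absorbance plotted against log ligand, and Fe20-EC50 taken by sigmoidal non-linear regression. Triplicate; mean ± SE.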

[3] = target: T1, Prolyl 4-hydroxylase subunit alpha-1 (Homo sapiens, UniProt P13674); assay: Inhibition of human recombinant CP4H1 expressed in Escherichia coli Origami B(DE3) at 10 uM pre-incubated for 2 mins followed by alpha-ketoglutarate addition using dansylGlyProProGlyOEt substrate in Tris-HCl buffer at pH 7.8 at 30 degC by HPLC method
[4] = target: T1, Prolyl 4-hydroxylase subunit alpha-1; assay: Inhibition of human recombinant CP4H1 expressed in Escherichia coli Origami B(DE3) pre-incubated for 2 mins followed by alpha-ketoglutarate addition using dansylGlyProProGlyOEt substrate in Tris-HCl buffer at pH 7.8 at 30 degC by HPLC based Cheng-Prussoff equation method
[5] = Binding affinity to Fe(2) assessed as Fe(compound)2+/3 complex formation at 150 uM in Tris buffer at pH 7.8 at 30 degC
Method in brief: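 Assay buffer: 50 mM Tris-HCl pH 7.8, 1% w/v BSA, 100 µg/mL catalase, 2 mM sodium ascorbate, 100 µM AKG, 100 µM DTT, 50 µM FeSO4. Incubated at 30 °C with or without ligand (150 µM). Fe(ligand)3 2+ complex detected by UV–Vis spectrophotometry.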

[6] = target: T1, Prolyl 4-hydroxylase subunit alpha-1; assay: Inhibition of human recombinant CP4H1 expressed in Escherichia coli Origami B(DE3) pre-incubated for 2 mins followed by alpha-ketoglutarate addition using dansylGlyProProGlyOEt substrate in Tris-HCl buffer at pH 7.8 at 30 degC by HPLC method
[7] = Inhibition of human collagen prolyl 4-hydroxylase

Chain of Egl nine homolog 1 (Homo sapiens) (Q9GZT9 2-426 limits assumed): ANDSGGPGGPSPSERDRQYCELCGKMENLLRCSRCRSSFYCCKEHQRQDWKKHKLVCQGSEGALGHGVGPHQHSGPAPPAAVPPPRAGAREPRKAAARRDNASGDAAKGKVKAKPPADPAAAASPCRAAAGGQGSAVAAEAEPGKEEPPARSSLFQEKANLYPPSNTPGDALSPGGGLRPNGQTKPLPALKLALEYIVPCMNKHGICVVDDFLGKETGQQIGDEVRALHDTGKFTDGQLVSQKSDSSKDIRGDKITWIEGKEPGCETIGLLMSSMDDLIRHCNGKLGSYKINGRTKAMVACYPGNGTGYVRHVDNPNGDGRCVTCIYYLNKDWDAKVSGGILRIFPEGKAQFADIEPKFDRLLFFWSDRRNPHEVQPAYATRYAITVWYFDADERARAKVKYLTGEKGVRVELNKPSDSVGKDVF
T1 sequence (P13674 whole entry): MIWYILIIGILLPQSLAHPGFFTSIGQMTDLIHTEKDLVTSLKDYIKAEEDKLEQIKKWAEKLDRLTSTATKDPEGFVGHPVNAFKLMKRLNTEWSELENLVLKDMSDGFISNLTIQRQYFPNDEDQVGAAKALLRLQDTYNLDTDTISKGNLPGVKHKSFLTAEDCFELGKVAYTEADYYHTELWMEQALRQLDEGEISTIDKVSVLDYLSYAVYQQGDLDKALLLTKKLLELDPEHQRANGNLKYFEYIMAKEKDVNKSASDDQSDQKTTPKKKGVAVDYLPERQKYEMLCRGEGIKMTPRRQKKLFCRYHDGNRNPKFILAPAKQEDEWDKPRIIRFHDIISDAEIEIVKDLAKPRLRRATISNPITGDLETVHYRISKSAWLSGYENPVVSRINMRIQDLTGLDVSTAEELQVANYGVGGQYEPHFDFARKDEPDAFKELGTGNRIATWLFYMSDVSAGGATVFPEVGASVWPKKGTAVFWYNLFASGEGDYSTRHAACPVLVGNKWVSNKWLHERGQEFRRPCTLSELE

EC50 [2] | Compound | inhibition [1] | EC50 ([2]; read-out: EC50) | inhibition [3] | Ki [4] | Activity [5] | IC50 [6] | Ki [7]
 | O=C(O)c1ccnc(-c2cccc(C(=O)O)n2)c1 | inactive | 26 µM |  |  |  |  | 
 | O=C(O)c1ccc(-c2cc(C(=O)O)ccn2)nc1 | Active | 78 µM | > 90% | 0.2 µM | Active | 1.2 µM | 
 | O=C(O)c1ccc(C(=O)O)nc1 [PYRIDINE-2,5-DICARBOXYLIC ACID] | inactive |  | Active | 2.6 µM |  | 15 µM | 0.8 µM
 | O=C(O)CNC(=O)C(=O)O | Active |  |  |  |  |  | 
 | c1ccc(-c2ccccn2)nc1 |  | 43 µM | inactive |  | Active |  | 
 | O=C(O)c1ccc(-c2ccc(C(=O)O)cn2)nc1 | inactive | 112 µM |  | 0.14 µM | Active | 0.84 µM | 
 | O=C(O)c1ccnc(-c2cc(C(=O)O)ccn2)c1 | Active | 38 µM | Active |  | Active |  | 
 | O=C(O)c1ccnc(C(=O)O)c1 | Active |  |  |  |  |  | 
Not Active | O=C(O)c1cccnc1-c1ncccc1C(=O)O |  |  |  |  |  |  | 
 | O=C(O)c1ccc(-c2cccc(C(=O)O)n2)nc1 | inactive | 27 µM |  |  |  |  | 
Not Active | O=C(O)c1cccc(-c2cccc(C(=O)O)n2)n1 | inactive |  |  |  |  |  | 
